From PubChem BioAssay
Inconclusive results are not listed.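 The calls were made as follows, unless noted: active = growth inhibition above 25% in both replicates, a cutoff set 3 SD above the mean; inconclusive = above 25% in only one replicate; inactive = the rest.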

What was measured:
[1] = OD615 S. cerevisiae growth inhibition, permissive medium, pilot counter-assay, permissive growth control for S. cerevisiae lifespan shortening project (AID 705); conditions: OD615, 24 h, at 10 µM, active compounds read high
How it was run: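 System – S. cerevisiae with engineered DeaD lifespan system · Buffer or medium – SC raffinose/galactose permissive medium · Schedule – cells pre-grown 4 h, then 24 h compound exposure, 30 °C humidified · Technique – culture turbidity as optical density at 615 nm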

[2] = Restrictive medium S. cerevisiae growth inhibition, OD615, pilot screen of yeast lifespan reduction project, restrictive growth control (AID 706;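 active = growth inhibition above a set limit, 3 SD over mean compound inhibition, in both replicates, cut at about 43% in these data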;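 also: modified DeaD lifespan yeast strain shifted to restrictive glucose medium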); conditions: OD615, 48 h, at 10 µM, active compounds read high
How it was run: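 Material: engineered S. cerevisiae DeaD strain / Medium: glucose-based CSMM-D restrictive medium / Compound: single dose of 10 µM compound final, 0.25% DMSO / Timing: 4 h pre-incubation, 48 h exposure at 30 °C / Technique: OD615 absorbance reading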

[3] = viability gain of MRP-1-high H69AR cells under doxorubicin, pilot screen, MRP-1 activator project, CellTiter-Glo, duplicate (AID 807;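 active = viability increase at or above a cutoff of the median across tested compounds plus 3 SD, cut at about 8.5% in these data, passing the limit was not always enough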;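 also: compound pretreatment 18-22 h then 72 h combined with doxorubicin; 0% = doxorubicin alone and 100% = vehicle without doxorubicin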); conditions: H69AR viability with doxorubicin, CellTiter-Glo luminescence; at 10 µM; active compounds read high
[4] = growth suppression of beta-catenin knockout HCT116, pilot screen, human colon tumor cells (AID 823;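 active = cell viability at or below a set limit in both duplicate runs, the limit being the all-compound median minus 4 SD, cut at about 23% in these data, passing the limit was not always enough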;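 also: 0% = wells killed by 20 µM Hyamine and 100% = untreated DMSO cell wells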); conditions: CellTiter-Glo, 60 h, at 10 µM, active compounds read low
[5] = growth suppression of PTEN-deleted HCT116, pilot screen, cell-based, HCT116 clonal line, CellTiter-Glo (AID 824;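 active = viability at or below 27.92% in each of two runs, the all-compound median minus 4 SD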;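 also: 0% = 20 µM Hyamine control and 100% = vehicle cell control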); conditions: 60 h, at 10 µM, active compounds read low
[6] = inhibitors of the yeast RAM network, pilot screen, dse1pr::URA3 reporter, 5-FOA selection (AID 869;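 active = inhibition over a set limit, the all-compound mean plus 3 SD, in both replicate runs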;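 also: 0% = DMSO wells with no growth and 100% = 10 µM 1-NA-PP1 with full growth; RAM network block rescues cells from 5-FOA so hits raise OD615 growth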); conditions: S. cerevisiae dse1pr::URA3 5-FOA growth, OD615, 2 d; at 10 µM; active compounds read high; strain carries analog-sensitive mutant Cbk1 kinase
[7] = RAM signaling pathway blockade in yeast – S. cerevisiae, Pdr1DBD-CYC8 efflux-inhibited sensitized strain, primary screen (AID 1298;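 active = RAM network inhibition above 8.4% in each of two replicates, 3 SD over the compound average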;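 also: 0% = DMSO untreated cells without growth and 100% = 10 µM 1-NA-PP1 full growth; higher means more yeast growth rescued from 5-FOA killing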); conditions: S. cerevisiae cbk1-as DSE1-URA3 strain, 5-FOA growth OD615, 2 d; at 50 µM; active compounds read high

COc1cccc(C(=O)Nc2ccc(S(=O)(=O)Nc3onc(C)c3C)cc2)c1
inactive: growth inhibition [1] -9.3% | growth inhibition [2] -14.8% | viability increase [3] 0.25% | viability [4] 96.1% | viability [5] 97.9% | inhibition [6] 1.99% | RAM network inhibition [7] 7.93%

Cc1ccc(OCCNC(=O)c2ccco2)cc1C
inactive: growth inhibition [1] 0.475% | growth inhibition [2] -5.61% | viability increase [3] -1.46% | viability [4] 102% | viability [5] 101% | inhibition [6] 1.63% | RAM network inhibition [7] -1.46%

Brc1ccc(OCCOCCN2CCOCC2)cc1
inactive: growth inhibition [1] -13.4% | growth inhibition [2] -8.66% | viability increase [3] 2.95% | viability [4] 91.7% | viability [5] 93% | inhibition [6] 0.12% | RAM network inhibition [7] 1.24%

CCOC(=O)COc1ccc2cc(C(=O)OCC)c(=O)oc2c1
inactive: growth inhibition [1] -4.38% | growth inhibition [2] -13.8% | viability increase [3] -0.91% | viability [4] 103% | viability [5] 96.2% | inhibition [6] 1.7% | RAM network inhibition [7] 2%

Cc1cccc(NC(=O)CN(C)S(=O)(=O)c2cccc3cccnc23)c1
inactive: growth inhibition [1] 2.15% | growth inhibition [2] -0.265% | viability increase [3] 1.15% | viability [4] 96.5% | viability [5] 96.1% | inhibition [6] 0.01% | RAM network inhibition [7] -0.41%

Cc1ccc(-n2ncc3c(NCCCN4CCOCC4)ncnc32)c(C)c1
inactive: growth inhibition [1] -6.19% | growth inhibition [2] 6.86% | viability increase [3] -1.79% | viability [4] 96.1% | viability [5] 93.9% | inhibition [6] 2.75% | RAM network inhibition [7] 0.42%

COc1ccc(-c2oc(/N=C/N3CCOCC3)c(C#N)c2-c2ccc(OC)cc2)cc1
inactive: growth inhibition [1] -10.1% | growth inhibition [2] -18.7% | viability increase [3] -0.81% | viability [4] 88.6% | viability [5] 83.4% | inhibition [6] 2.25% | RAM network inhibition [7] 2.33%

COc1ccc(C2CC(C(F)(F)F)n3ncc(C(=O)O)c3N2)cc1OC (stereo not drawn)
inactive: growth inhibition [1] -0.77% | growth inhibition [2] -3% | viability increase [3] 0.06% | viability [4] 97.2% | viability [5] 97.9% | inhibition [6] 0.23% | RAM network inhibition [7] -0.41%

CCn1c(C)nc2cc(S(=O)(=O)N3CCCC3)ccc21
inactive: growth inhibition [1] -1.56% | growth inhibition [2] 11.8% | viability increase [3] -1.11% | viability [4] 94.3% | viability [5] 88.6% | inhibition [6] 0.805% | RAM network inhibition [7] 2.71%

CSc1ccccc1NC(=O)c1onc(C)c1Cl
inactive: growth inhibition [1] -5.06% | growth inhibition [2] 10.3% | viability increase [3] -1.83% | viability [4] 95.6% | viability [5] 93.2% | inhibition [6] 1.33% | RAM network inhibition [7] 1.54%

CCC(C)Sc1nnc(Cc2cc(=O)[nH]c(=O)[nH]2)n1-c1ccc(OC)cc1 (stereo not drawn)
inactive: growth inhibition [1] 5.64% | growth inhibition [2] -6.83% | viability increase [3] -0.09% | viability [4] 104% | viability [5] 102% | inhibition [6] 0.295% | RAM network inhibition [7] 2.22%

c1coc(C2Nc3ccccc3-c3nc4ccccc4n32)c1 (stereo not drawn)
inactive: growth inhibition [1] -27.2% | growth inhibition [2] -4.04% | viability increase [3] -4.32% | viability [4] 66.6% | viability [5] 68.1% | inhibition [6] 2.14% | RAM network inhibition [7] 8.31%

CCOC(=O)N1CCC(NC(=O)C2CCCN(Cc3nc(-c4cccc(Cl)c4)oc3C)C2)CC1 (stereo not drawn)
inactive: growth inhibition [1] -13.4% | growth inhibition [2] -23.4% | viability increase [3] -5.39% | viability [4] 40.4% | viability [5] 49.5% | inhibition [6] 0.715% | RAM network inhibition [7] 3.95%

COC(=O)c1cc(OC)c(OC)cc1NC(=O)C1CCCO1 (stereo not drawn)
inactive: growth inhibition [1] -6.67% | growth inhibition [2] 1.77% | viability increase [3] -0.93% | viability [4] 105% | viability [5] 99.8% | inhibition [6] 0.545% | RAM network inhibition [7] 4.85%

CCOC(=O)CNC(=O)CSc1nc2sc(C)c(C)c2c(=O)n1C
inactive: growth inhibition [1] -0.13% | growth inhibition [2] 34.3% | viability increase [3] -3.44% | viability [4] 98.4% | viability [5] 97.6% | inhibition [6] 3.61% | RAM network inhibition [7] 5.94%

COc1ccc2[nH]cc(CCNC(=O)C3CCCNC3=O)c2c1 (stereo not drawn)
inactive: growth inhibition [1] -14.6% | growth inhibition [2] -16.5% | viability increase [3] -1.57% | viability [4] 104% | viability [5] 102% | inhibition [6] 0.15% | RAM network inhibition [7] 2.98%

C=CCN(C(=O)CN1CCOCC1)c1nc(C)c(-c2ccccc2)s1
inactive: growth inhibition [1] -16.4% | growth inhibition [2] -12.9% | viability increase [3] -3.35% | viability [4] 91.9% | viability [5] 87.4% | inhibition [6] -0.245% | RAM network inhibition [7] 0.88%

COc1ccc(C2=CC(c3ccc(Cl)cc3)n3cnnc3N2)cc1OC (stereo not drawn)
inactive: growth inhibition [1] -1.79% | growth inhibition [2] 2.91% | viability increase [3] -2.06% | viability [4] 97.3% | viability [5] 87% | inhibition [6] 0.37% | RAM network inhibition [7] 0.78%

CCOC(=O)C1CCN(C(=O)COc2cc(C)c(Br)c(C)c2)CC1
inactive: growth inhibition [1] -2.41% | growth inhibition [2] -16.5% | viability increase [3] -3.43% | viability [4] 94.4% | viability [5] 85.3% | inhibition [6] 1.47% | RAM network inhibition [7] 1.59%

C=CCSc1nnc2c(n1)[nH]c1c(C)cccc12
inactive: growth inhibition [1] -27.3% | growth inhibition [2] 3.13% | viability increase [3] -5.97% | viability [4] 64.6% | viability [5] 65.6% | inhibition [6] 1.71% | RAM network inhibition [7] 5.38%

CCCCNC(=O)Nc1ccc(Br)cn1
inactive: growth inhibition [1] -8.62% | growth inhibition [2] 4.73% | viability increase [3] -1.6% | viability [4] 97.6% | viability [5] 96% | inhibition [6] 0.485% | RAM network inhibition [7] 6.6%

CC(C)(C)c1nnc2sc(SCC(=O)c3cccs3)nn2c1=O
inactive: growth inhibition [1] -4.01% | growth inhibition [2] -13.1% | viability increase [3] -6% | viability [4] 71.1% | viability [5] 81.8% | inhibition [6] 2.62% | RAM network inhibition [7] 5.25%

OC1CCN(c2c3c(nc4cc(-c5cccc(F)c5)nn24)CCCC3)CC1
inactive: growth inhibition [1] 2.2% | growth inhibition [2] -11.2% | viability increase [3] -6.47% | viability [4] 73.8% | viability [5] 65% | inhibition [6] 2.02% | RAM network inhibition [7] 9.14%

Cn1c(=O)c2cc(S(=O)(=O)NC(C(=O)N3CCCCCC3)c3ccccc3)ccc2n(C)c1=O (stereo not drawn)
inactive: growth inhibition [1] -16.6% | growth inhibition [2] -23.3% | viability increase [3] -1.22% | viability [4] 104% | viability [5] 89.1% | inhibition [6] 0.175% | RAM network inhibition [7] 2.61%
